# Laboratory results reported in ChEMBL document CHEMBL1138571, “Design, synthesis and evaluation of tetrahydropyran based COX-1/-2 inhibitors” (Eur J Med Chem, 2009).
# Assays:
# [1] = target: T1, Prostaglandin G/H synthase 1 (Ovis aries, UniProt P05979); test: Inhibition of ovine COX1
# T1 sequence (P05979 whole entry): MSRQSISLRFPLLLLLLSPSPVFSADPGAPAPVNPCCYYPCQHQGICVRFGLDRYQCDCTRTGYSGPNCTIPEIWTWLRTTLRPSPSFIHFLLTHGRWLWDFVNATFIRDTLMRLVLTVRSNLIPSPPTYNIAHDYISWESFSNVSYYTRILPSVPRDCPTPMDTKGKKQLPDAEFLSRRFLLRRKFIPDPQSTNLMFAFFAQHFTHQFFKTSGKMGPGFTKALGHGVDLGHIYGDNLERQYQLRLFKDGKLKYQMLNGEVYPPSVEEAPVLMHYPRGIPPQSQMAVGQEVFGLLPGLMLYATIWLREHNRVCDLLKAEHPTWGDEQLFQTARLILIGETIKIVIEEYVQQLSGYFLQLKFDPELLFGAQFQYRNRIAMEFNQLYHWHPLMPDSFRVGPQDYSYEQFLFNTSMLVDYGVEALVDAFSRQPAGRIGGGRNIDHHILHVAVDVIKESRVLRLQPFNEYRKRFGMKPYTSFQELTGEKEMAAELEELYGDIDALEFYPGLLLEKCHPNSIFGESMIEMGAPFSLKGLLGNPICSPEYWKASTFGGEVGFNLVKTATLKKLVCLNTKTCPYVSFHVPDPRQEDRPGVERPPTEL
# [2] = target: T2, Prostaglandin G/H synthase 2 (Ovis aries, UniProt P79208); test: Inhibition of ovine COX2
# T2 sequence (P79208 whole entry): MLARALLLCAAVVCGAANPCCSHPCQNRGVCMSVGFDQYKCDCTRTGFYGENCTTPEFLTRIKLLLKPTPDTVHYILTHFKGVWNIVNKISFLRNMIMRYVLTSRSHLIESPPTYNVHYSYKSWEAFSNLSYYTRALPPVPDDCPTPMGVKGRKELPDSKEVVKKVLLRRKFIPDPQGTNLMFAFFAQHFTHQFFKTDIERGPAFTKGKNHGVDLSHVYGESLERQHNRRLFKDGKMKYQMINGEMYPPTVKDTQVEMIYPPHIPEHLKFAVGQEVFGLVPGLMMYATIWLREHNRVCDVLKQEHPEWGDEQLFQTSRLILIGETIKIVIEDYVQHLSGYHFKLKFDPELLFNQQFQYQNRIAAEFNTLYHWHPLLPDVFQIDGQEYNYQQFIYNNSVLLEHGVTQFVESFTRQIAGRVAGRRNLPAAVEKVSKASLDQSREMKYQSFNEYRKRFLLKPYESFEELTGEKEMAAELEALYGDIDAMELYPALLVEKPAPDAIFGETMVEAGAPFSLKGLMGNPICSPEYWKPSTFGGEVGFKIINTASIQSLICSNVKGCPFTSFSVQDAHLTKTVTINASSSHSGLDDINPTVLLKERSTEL
# [3] = target: T3, Prostaglandin G/H synthase 1 (Ovis aries) (UniProt P05979); test: Inhibition of ovine COX1 at 10 uM
# T3 sequence (whole entry): T1 sequence (P05979 whole entry)
# Outline: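 Ovine COX-1 enzyme assay in 96-well format following a standard procedure. Compounds were tested at a single concentration of 10^-5 M, in duplicate. Results are expressed as % inhibition.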
SMILES,IC50 [1] [µM],IC50 [2] [µM],inhibition [3] [%]
C[C@]1(O)C[C@@H](CSC#N)O[C@@H](c2ccc(Br)cc2)C1,> 10,> 10,32
C[C@]1(O)C[C@@H](CSC#N)O[C@@H](c2ccc(F)cc2)C1,> 10,1,34
CC(C)Cc1ccc(C(C)C(=O)O)cc1 (configuration not stated),–,–,96

# Results, then the molecule that gave them:
IC50 [1] [µM],IC50 [2] [µM],inhibition [3] [%],SMILES
> 10,> 10,34,CCSC[C@@H]1C[C@](C)(O)C[C@H](c2ccc([N+](=O)[O-])cc2)O1
> 10,> 10,29,C[C@]1(O)C[C@@H](CSC#N)O[C@@H](c2ccc([N+](=O)[O-])cc2)C1
> 10,< 1,42,CCSC[C@@H]1C[C@](C)(O)C[C@H](c2ccc(F)cc2)O1
> 10,> 10,24,CCSC[C@@H]1C[C@](C)(O)C[C@H](c2ccc(Br)cc2)O1
> 10,> 10,34,CCSC[C@@H]1C[C@](C)(O)C[C@H](c2ccc(Cl)cc2)O1
